Reference: ChEMBL document CHEMBL2086314, “Synthesis and anticonvulsant activity of new N-Mannich bases derived from 3-(2-fluorophenyl)- and 3-(2-bromophenyl)-pyrrolidine-2,5-diones. Part II” (Bioorg Med Chem, 2012)
Calls of active or inactive are those of the source. The calls are words filed in the database; no cut-off is given here.

How the values were obtained:
[1] = Neurotoxicity in ip dosed CF-1 albino mouse assessed as motor impairment by rotarod test; assay type: toxicity, organism-based; details: in vivo
Mus musculus [2] = assay: Anticonvulsant activity in ip dosed 6 Hz psychomotor-induced seizure in CF-1 albino mouse assessed as time of peak effect; assay type: functional
Mus musculus [3] = assay: Neurotoxicity in CF-1 albino mouse assessed as motor impairment at 300 mg/kg, ip measured after 0.5 hrs by rotarod test; assay type: toxicity, organism-based; design: dose 300 mg/kg, route intraperitoneal; details: in vivo
In short: (§1)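 Rotarod neurotoxicity in male CF-1 mice given ip doses of 30, 100 or 300 mg/kg (0.5% methylcellulose suspension), examined 0.5 and 4 h after dosing. Impairment means failing to hold balance on the rod for 1 min. Value is the minimum dose causing toxicity in half or more of the animals; response comments are recorded.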

Rattus norvegicus [4] = assay: Anticonvulsant activity in Sprague-Dawley rat assessed as protection from maximum electric shock-induced seizures at 30 mg/kg, po measured after 0.25 hrs; assay type: functional
In short: (§2)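 Male Sprague–Dawley rats, four per group, given 30 mg/kg orally as a suspension in 0.5% methylcellulose/water. MES stimulus 150 mA, 60 Hz, 0.2 s via corneal electrodes. Tested at 0.25, 0.5, 1, 2 and 4 h; value is rats protected out of four.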

Rattus norvegicus [5] = assay: Anticonvulsant activity in Sprague-Dawley rat assessed as protection from maximum electric shock-induced seizures at 30 mg/kg, po measured after 1 hr; assay type: functional; in short: as §2
Mus musculus [6] = assay: Anticonvulsant activity in CF-1 albino mouse assessed as protection from maximal electric shock-induced seizures at 100 mg/kg, ip measured after 1 hr; assay type: functional, organism-based; design: dose 100 mg/kg
Mus musculus [7] = assay: Anticonvulsant activity in CF-1 albino mouse assessed as protection against 6 Hz psychomotor seizure at 100 mg/kg, ip measured after 0.5 hrs; assay type: functional; details: route intraperitoneal
In short: (§3)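 6-Hz psychomotor seizure in male CF-1 mice, compound suspended in 0.5% methylcellulose/water, given ip (100 or 75 mg/kg). Corneal stimulation with 0.2 ms monopolar rectangular pulses at 6 Hz for 3 s, 32 mA, constant-current device. Protected if normal exploratory behaviour resumes within 10 s. Tested 0.25–4 h after dosing; value is mice protected out of four.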

Mus musculus [8] = assay: Anticonvulsant activity in CF-1 albino mouse assessed as protection against 6 Hz psychomotor seizure at 100 mg/kg, ip measured after 0.25 hrs; assay type: functional; details: route intraperitoneal; in short: as §3
Mus musculus [9] = assay: Neurotoxicity in CF-1 albino mouse assessed as motor impairment at 300 mg/kg, ip measured after 4 hrs by rotarod test; assay type: toxicity, organism-based; design: dose 300 mg/kg, route intraperitoneal; details: in vivo; in short: as §1
Mus musculus [10] = assay: Anticonvulsant activity in CF-1 albino mouse assessed as protection from maximal electric shock-induced seizures at 100 mg/kg, ip measured after 0.25 hrs; assay type: functional, organism-based; design: dose 100 mg/kg
Mus musculus [11] = assay: Anticonvulsant activity in CF-1 albino mouse assessed as protection against 6 Hz psychomotor seizure at 100 mg/kg, ip measured after 1 hr; assay type: functional; details: route intraperitoneal; in short: as §3
Mus musculus [12] = assay: Anticonvulsant activity in CF-1 albino mouse assessed as protection against 6 Hz psychomotor seizure at 100 mg/kg, ip measured after 4 hrs; assay type: functional; details: route intraperitoneal; in short: as §3
Mus musculus [13] = organism: Mus musculus; assay: Protective index, ratio of TD50 for CF-1 albino mouse to ED50 for CF-1 albino mouse assessed as protection from maximum electric shock-induced seizures; assay type: functional
In short: (§4)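 ED50 and TD50 determined in male CF-1 mice after ip dosing (0.5% methylcellulose suspension) at the previously estimated time of peak effect. MES 50 mA, 60 Hz, 0.2 s. Groups of eight, with doses varied until at least three points fell between 10–90% protection or motor impairment. Regression gives ED50/TD50 with 95% confidence intervals; PI = TD50/ED50.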

Mus musculus [14] = assay: Anticonvulsant activity in ip dosed CF-1 albino mouse assessed as protection from maximal electric shock-induced seizures measured after 0.5 hrs; assay type: functional; details: read-out: MED
In short: (§5)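 Male CF-1 mice dosed ip at 30, 100 or 300 mg/kg, suspension in 0.5% methylcellulose/water. MES: corneal electrodes primed with electrolyte containing anaesthetic, 50 mA, 60 Hz, 0.2 s. Examined 0.5 and 4 h after dosing. Value is the minimum dose protecting half or more of the animals.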

Rattus norvegicus [15] = assay: Anticonvulsant activity in Sprague-Dawley rat assessed as protection from maximum electric shock-induced seizures at 30 mg/kg, po measured after 4 hrs; assay type: functional; in short: as §2
Rattus norvegicus [16] = assay: Anticonvulsant activity in Sprague-Dawley rat assessed as protection from maximum electric shock-induced seizures at 30 mg/kg, po measured after 2 hrs; assay type: functional; in short: as §2
Rattus norvegicus [17] = assay: Anticonvulsant activity in Sprague-Dawley rat assessed as protection from maximum electric shock-induced seizures at 30 mg/kg, po measured after 0.5 hrs; assay type: functional; in short: as §2
Mus musculus [18] = assay: Anticonvulsant activity in CF-1 albino mouse assessed as protection against 6 Hz psychomotor seizure at 100 mg/kg, ip measured after 2 hrs; assay type: functional; details: route intraperitoneal; in short: as §3
Mus musculus [19] = assay: Anticonvulsant activity in ip dosed CF-1 albino mouse assessed as protection from maximal electric shock-induced seizures; assay type: functional; in short: as §4
Rattus norvegicus [20] = assay: Neurotoxicity in Sprague-Dawley rat assessed as motor impairment at 30 mg/kg, po by rotarod test; assay type: toxicity, organism-based; design: dose 30 mg/kg, route oral; details: in vivo
In short: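 Male Sprague–Dawley rats, four animals, oral 30 mg/kg in 0.5% methylcellulose/water. Motor impairment on the rotarod (failure to keep balance for 1 min) assessed alongside MES at five times from 0.25 to 4 h.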

Mus musculus [21] = assay: Anticonvulsant activity in ip dosed maximal electric shock-induced CF-1 albino mouse assessed as time of peak effect; assay type: functional; in short: as §4
Mus musculus [22] = assay: Anticonvulsant activity in ip dosed CF-1 albino mouse assessed as protection from maximal electric shock-induced seizures measured after 4 hrs; assay type: functional; details: read-out: MED; in short: as §5
Rattus norvegicus [23] = assay: Anticonvulsant activity in po dosed Sprague-Dawley rat assessed as protection from maximum electric shock-induced seizures; assay type: functional
In short: (§6)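 Male Sprague–Dawley rats dosed orally (0.5% methylcellulose suspension). MES 150 mA, 60 Hz, 0.2 s; rotarod impairment is failure to keep balance for 1 min. Groups of eight, at the previously estimated time of peak effect, with doses varied until at least three points fell in the 10–90% range. ED50/TD50 with 95% confidence intervals from regression; PI = TD50/ED50.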

Rattus norvegicus [24] = organism: Rattus norvegicus; assay: Protective index, ratio of TD50 for Sprague-Dawley rat to ED50 for Sprague-Dawley rat assessed as protection from maximum electric shock-induced seizures; assay type: functional; in short: as §6
[25] = Neurotoxicity in po dosed Sprague-Dawley rat assessed as motor impairment measured at time of peak effect by rotarod test; assay type: toxicity, organism-based; details: in vivo; in short: as §6
Mus musculus [26] = assay: Anticonvulsant activity in CF-1 albino mouse assessed as protection from maximal electric shock-induced seizures at 300 mg/kg, ip measured after 0.5 hrs; assay type: functional, organism-based; design: dose 300 mg/kg; in short: as §5
Rattus norvegicus [27] = assay: Anticonvulsant activity in po dosed maximum electric shock-induced Sprague-Dawley rat assessed as time of peak effect; assay type: functional; in short: as §6
Mus musculus [28] = assay: Anticonvulsant activity in CF-1 albino mouse assessed as protection against 6 Hz psychomotor seizure at 75 mg/kg, ip measured after 2 hrs; assay type: functional; details: route intraperitoneal; in short: as §3
Mus musculus [29] = assay: Anticonvulsant activity in CF-1 albino mouse assessed as protection against 6 Hz psychomotor seizure at 75 mg/kg, ip measured after 0.5 hrs; assay type: functional; details: route intraperitoneal; in short: as §3
Mus musculus [30] = assay: Anticonvulsant activity in CF-1 albino mouse assessed as protection against 6 Hz psychomotor seizure at 75 mg/kg, ip measured after 1 hr; assay type: functional; details: route intraperitoneal; in short: as §3
Mus musculus [31] = assay: Anticonvulsant activity in CF-1 albino mouse assessed as protection against 6 Hz psychomotor seizure at 75 mg/kg, ip measured after 0.25 hrs; assay type: functional; details: route intraperitoneal; in short: as §3
Mus musculus [32] = assay: Anticonvulsant activity in CF-1 albino mouse assessed as protection against 6 Hz psychomotor seizure at 75 mg/kg, ip measured after 4 hrs; assay type: functional; details: route intraperitoneal; in short: as §3

| SMILES | TD50 [1] [mg/kg] | Activity (Mus musculus [3]) | Activity (Rattus norvegicus [4]) [%] | Activity (Rattus norvegicus [5]) [%] | Activity (Mus musculus [9]) | Ratio TD50/ED50 (Mus musculus [13]) | Activity (Rattus norvegicus [15]) [%] | Activity (Rattus norvegicus [16]) [%] | Activity (Rattus norvegicus [17]) [%] | ED50 (Mus musculus [19]) [mg/kg] | Activity (Rattus norvegicus [20]) | Time (Mus musculus [21]) [h] | minimal effective dose (Mus musculus [22]) [mg/kg] | ED50 (Rattus norvegicus [23]) [mg/kg] | Ratio TD50/ED50 (Rattus norvegicus [24]) | TD50 [25] [mg/kg] | Activity (Mus musculus [26]) | Time (Rattus norvegicus [27]) [h] | other results |
| --- | --- | --- | --- | --- | --- | --- | --- | --- | --- | --- | --- | --- | --- | --- | --- | --- | --- | --- | --- |
| CC[C@@H](C(N)=O)N1CCCC1=O | > 500 |  |  |  |  |  |  |  |  |  |  |  |  |  |  |  |  |  | Time (Mus musculus [2]): 1 h |
| O=C1CC(c2ccccc2F)C(=O)N1CN1CCN(c2cccc(C(F)(F)F)c2)CC1 (racemic) | > 500 | Non-toxic | 25 | 100 | Non-toxic | >12.09 | 50 | 100 | 100 | 41.4 | Non-toxic | 4 | 100 |  |  |  |  |  | Activity (Mus musculus [6]): Active; Activity (Mus musculus [7]): 75%; Activity (Mus musculus [8]): 25%; Activity (Mus musculus [10]): Active; Activity (Mus musculus [11]): 0%; Activity (Mus musculus [12]): 25%; minimal effective dose (Mus musculus [14]): 300 mg/kg; Activity (Mus musculus [18]): 25% |
| O=C1CC(c2ccccc2Br)C(=O)N1CN1CCN(c2ccc(F)cc2)CC1 (racemic) | 466 | Non-toxic | 25 | 25 | Non-toxic | 5.83 | 75 | 50 | 25 | 79.9 | Non-toxic | 4 | 100 | 7.4 | 8.43 | 62.4 | inactive | 4 |  |
| O=C1CC(c2ccccc2Br)C(=O)N1CN1CCN(c2cccc(Cl)c2)CC1 (racemic) |  | Non-toxic | 0 | 50 | Non-toxic |  | 100 | 100 | 25 |  | Non-toxic |  | 100 | 26.4 | 4.77 | 126 | inactive | 4 | Activity (Mus musculus [28]): 25%; Activity (Mus musculus [29]): 25%; Activity (Mus musculus [30]): 25%; Activity (Mus musculus [31]): 25%; Activity (Mus musculus [32]): 25% |
